Screens as filed in PubChem BioAssay.
PG9 Ab binder = binders of HIV-1 gp120 antibody PG9, primary screen, biochemical, TR-FRET | TR-FRET gp120-PG9 antibody binding | HIV-1 gp120 / PG9 antibody interaction | AID 624416, 2012 | inhibition, % at 6.7 µM | 360,000 tested, 0.43% active; in the data active means inhibition above about 8.5%
NR1D1 modulator = modulators of Rev-erb alpha DNA binding, primary screen, biochemical, FITC-DNA, fluorescence polarization, uHTS | Nuclear receptor subfamily 1 group D member 1 (Homo sapiens), P20393 | Rev-erbα–FITC-DNA binding, 90 min | activity, % at 10 µM | 370,000 tested, 0.79% active | AID 1259318, 2017;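 active means activity above about 14%, limit read from the data; passing the limit was not always enough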;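 further: 0% = DMSO wells with 35 nM protein and 100% = DMSO wells with 750 nM protein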
Target sequence (P20393 whole entry, looked up): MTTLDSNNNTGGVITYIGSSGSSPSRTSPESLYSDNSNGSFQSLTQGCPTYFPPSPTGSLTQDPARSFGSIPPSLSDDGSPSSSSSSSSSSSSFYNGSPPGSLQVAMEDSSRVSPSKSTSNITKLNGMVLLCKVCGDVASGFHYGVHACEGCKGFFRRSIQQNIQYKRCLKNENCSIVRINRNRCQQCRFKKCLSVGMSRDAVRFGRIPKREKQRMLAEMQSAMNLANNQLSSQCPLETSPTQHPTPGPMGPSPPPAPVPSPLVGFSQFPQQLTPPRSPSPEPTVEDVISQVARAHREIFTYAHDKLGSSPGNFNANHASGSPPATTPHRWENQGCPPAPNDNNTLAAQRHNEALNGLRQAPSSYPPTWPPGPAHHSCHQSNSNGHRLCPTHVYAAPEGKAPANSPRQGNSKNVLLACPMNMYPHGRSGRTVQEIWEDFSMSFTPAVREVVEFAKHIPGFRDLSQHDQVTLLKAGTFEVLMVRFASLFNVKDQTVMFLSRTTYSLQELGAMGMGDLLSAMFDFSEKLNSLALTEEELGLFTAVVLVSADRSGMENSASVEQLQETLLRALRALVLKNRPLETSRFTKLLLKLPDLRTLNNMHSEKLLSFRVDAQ
Yeast superoxide = reduction of superoxide in aged yeast, primary screen, HTS; S. cerevisiae aged cells, superoxide DHE fluorescence; hits give low values; superoxide response (% of plate mean), % at 10 µM; 330,000 tested, 0.18% active; AID 2690, 2010;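 active means superoxide response under a set limit, about three screen SD below normal, cut at about 65% in these data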;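 further: yeast aged for seven days with compound at 30 °C before DHE staining; 100% = average MFI of all compound-treated wells on the plate with controls excluded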
MIN6 prolif-1 = inducers of MIN6 beta-cell proliferation, primary screen, ATP luminescence, uHTS. MIN6 cells proliferation, ATPlite luminescence, 48 h; cells starved in 0.2% serum; 100% = growth in 10% serum. proliferation, % at 10 µM. 330,000 tested, 0.29% active. AID 2380, 2010;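 active means compounds whose signal lies at least 3.5 SD above the mean of all wells on their plate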;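 further: 0% = DMSO-treated cells in low-serum medium and 100% = 10% serum control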
UCH37 DUB inh = inhibitors of human UCH37 deubiquitinase, primary screen, biochemical, Ub-AMC cleavage, fluorescence. Ubiquitin carboxyl-terminal hydrolase isozyme L5 (Homo sapiens), Q9Y5K5. AID 588478, 2011. 330,000 tested, 0.33% active. purified proteasome/UCH37. inhibition, % (test concentration not listed);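 active means mean inhibition over replicate wells above about 20%, limit read from the data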;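 further: 0% = compound-free wells with enzyme and 100% = wells lacking proteasome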
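system = Proteasome-associated human UCH37 deubiquitinase | amount = 0.15 nM proteasome as dispensed | medium = pH 7.4 Tris-HCl (50 mM) with ovalbumin, ATP-MgCl2, DTT | incubation = 30 min preincubation with enzyme, 25 min cleavage at room temperature | detection = AMC fluorescence 355/460 nm | read-out basis = percent inhibition | controls = no-proteasome and no-compound wells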
Rce1 inh = yeast Rce1p protease inhibitors, primary screen, biochemical, fluorescence, cell-free homogeneous; AID 2563, 2010; CAAX prenyl protease 2 (Saccharomyces cerevisiae (strain ATCC 204508 / S288c)), Q03530; yeast membranes, quenched prenylated peptide cleavage fluorescence; calls only; 290,000 tested, 0.27% active;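 active means fall in fluorescence gain of 50% or more versus controls, with final raw signal at or below 3038400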;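 further: plate controls were neutral control wells for no effect and wells lacking membranes for full effect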
MIN6 prolif-2 = inducers of beta-cell proliferation in MIN6, confirmation, MIN6 cells, mouse; shares compounds with MIN6 prolif-1; ATPlite luminescence, 48 h; cells kept in 0.2% serum; scaled between 0.2% and 10% serum; proliferation increase, % at 50 µM; 920 tested, under 10 active; AID 463095, 2010;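 active means proliferation increase above 40% at any of the four tested concentrations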
An asterisk follows results filed as active; i = inactive; x = not tested or not shown; + = active, no number. A selection: hits, their analogues and other compounds. The true share with any hit is near 1.9%.

SMILES | PG9 Ab binder | NR1D1 modulator | Yeast superoxide | MIN6 prolif-1 | UCH37 DUB inh | Rce1 inh | MIN6 prolif-2
C=C(C)C1CC=C(C)C(=NNC(=O)c2ccccc2[N+](=O)[O-])C1 (centres undefined) | x | x | x | x | 0.9 | x | x
CCOC(=O)c1cc(-c2ccc([N+](=O)[O-])cc2)nc2c1c(=O)[nH]c(=O)n2Cc1ccccc1 | 1.6 | -27.7 | 100.9 | -3.2 | 3.3 | i | x
COc1ccccc1N1C(=O)c2cccc3c(C(=O)O)ccc(c23)C1=O | 1.1 | -2.2 | 100.9 | -2.2 | 11.0 | i | x
ON=C(CN(O)/C=C1/C=CC=N1)c1cccs1 | x | x | x | x | 4.0 | x | x
CCCNC(=O)c1n[nH]c(=O)c2ccccc12 | -1.9 | -4.0 | 111.8 | 5.6* | 4.1 | i | 2.0
O=c1[nH]c(NN=Cc2ccccc2Br)nnc1-c1ccccc1 | x | x | x | x | 3.5 | x | x
Cc1nnc2ccc(-c3ccc(NC(=O)c4ccc(Cl)nc4)cc3)nn12 | x | x | 103.1 | 8.5* | -11.4 | i | -0.6
O=C(Cn1cc2c(n1)CCCCC2)NCc1ccccn1 | -1.2 | 3.6 | 98.0 | 11.6* | -3.4 | i | -2.9
CCOC(=O)c1ccccc1NC(=O)CN(c1ccccc1C)S(C)(=O)=O | 0.9 | 8.3 | 93.0 | 8.4* | 1.9 | i | -3.3
Cc1nn(C)c(C)c1N1C(=O)c2cccc3c(Br)ccc(c23)C1=O | 4.2 | 0.1 | 103.1 | -2.6 | 8.7 | x | x
Cc1ccc(S(=O)(=O)c2nnn3c2nc(N2CCC(C(N)=O)CC2)c2ccccc23)cc1C | -1.7 | -3.0 | 110.3 | -1.8 | 2.9 | i | x
C[C@@H](O)C1NC(=O)[C@H](CCCCN)NC(=O)c2cc([N+](=O)[O-])cc(F)c2NCCCC[C@@H](C(N)=O)NC1=O (some centres undefined) | x | x | 104.5 | 9.7* | 4.8 | i | -2.9
O=C(CON=Cc1ccccc1OC(F)F)NCc1ccco1 | x | x | x | x | 0.2 | x | x
Cc1ccc(C)c(N(C(=O)c2ccco2)C(C(=O)NC2CCCC2)c2ccco2)c1 (centres undefined) | 0.3 | -3.9 | 100.4 | 5.7* | -0.6 | i | -5.8
CCOc1ccccc1/C=C/c1onc(C)c1S(=O)(=O)N1CCC(C(=O)N(CC)CC)CC1 | -1.8 | 2.6 | 113.6 | 4.8* | -25.5 | i | -5.8
Cc1ccc(N=CC2=C(O)CC(C)(C)CC2=O)nc1 | -0.1 | -1.9 | 105.2 | -1.1 | 0.7 | i | x
COC1=CC(=O)OC12CCCCC2 | 3.0 | -1.2 | 92.9 | 8.2* | -3.0 | i | 1.2
O=C(NCc1cccs1)c1cccnc1Cl | -0.8 | 6.8 | 108.5 | 0.0* | -0.8 | i | 1.3
Cc1ccc(NC(=O)CSc2nnc(N=CN(C)C)s2)cc1 | x | x | x | x | 3.1 | x | x
CCN(CC)c1ccc(C(=O)NN=C(C)c2ccc(O)cc2)cc1 | x | x | x | x | 9.6 | x | x
CN(C)/C=N/c1c(C#N)cnn1-c1ncnc2sc(-c3ccccc3)cc12 | 1.3 | -1.1 | 113.0 | 12.2* | x | + | -6.0
O=C(NN=Cc1cccc(F)c1)c1ccc(-c2ccccc2)cc1 | x | x | x | x | 0.9 | x | x
Cc1cc(NS(=O)(=O)c2ccc(NC(=O)CSc3nnc(-c4ccco4)n3C)cc2)nc(C)n1 | 0.5 | 1.9 | 130.5 | 5.8* | x | i | 1.6
CC(NCc1ccccc1)C1COc2ccccc2O1 (centres undefined) | -3.0 | 0.8 | 94.0 | 5.5* | 1.3 | i | -0.2
Nc1ccc2c(c1)[nH]c(=O)c1ccccc12 | 3.8 | 7.1 | x | x | x | x | x
COc1ccc(Nc2nc3ccc(C)cn3c(=O)c2C=NO)cc1 | x | x | x | x | 2.2 | x | x
CC(C)CNC(=O)CON=Cc1ccccc1Cl | x | x | x | x | 1.9 | x | x
CC(=NNC(=O)COc1cc(C)cc(C)c1)c1cccc(NC(=O)C2CCC2)c1 | x | x | x | x | 6.4 | x | x
CCC(=O)Nc1cc(C(=O)O)ccc1Sc1ccc(C)cc1 | 0.2 | -4.6 | 99.7 | 7.5* | 4.9 | i | -0.5
